Assay outcomes from PubChem BioAssay.
T cruzi HTS: inhibitors of intracellular Trypanosoma cruzi. intracellular Trypanosoma cruzi in host cells, plate reader. activity score (inhibition), % at 5.01 µM. 4.9% of 22,000 active. AID 651903; in the data active means activity score above about 55%; inconclusive means no clear call, values can overlap the other calls;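 further: parasites and compound incubated about four days before reading; 0% = median of neutral control wells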
A1 apoptosis 2: A1 inhibition read as caspase activation | caspase activation, % (no concentration beside the values) | AID 2465 | MEF A1-2A-BIM cells, caspase-Glo luminescence, 3 h; percent of clofoctol response, DMSO zero | 24,000 tested, under 10 active; in the data active means caspase activation above about 5.9%; inconclusive means no clear call, values can overlap the other calls; inactive means below about 2.2%
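System: mouse embryonic fibroblasts co-expressing A1 and BIM (A1-2A-BIM), primed for A1 dependence; amount: 2500 cells/well; doses: 50 nL pinned compound; schedule: cells settled overnight, compound exposure 3 h at 37 °C, 5% CO2; detection: Caspase-Glo 3/7 luminescence, 1 h at room temperature; read-out: Caspase-3/7 activation, seen as rise in luminescence signal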
INS-1E rescue: preserves ATP levels in cytokine-treated INS-1E cells | INS-1E cytokine-induced death, ATP luminescence, 48 h; normalised: neutral wells 0, positive control 100 | 0.1% of 20,000 active | protection from cytokine-induced ATP loss, % at 10 µM;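 active means mean replicate protection from cytokine-induced ATP loss at least 50% and at least 75% of replicates each reaching 50%; inconclusive means meets only one of the two criteria, mean or replicate share; inactive means fails both the mean and replicate share criteria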
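Assay system – rat INS-1E insulinoma cell line · Quantity – 8000 cells per well · Buffer or medium – RPMI without phenol red, 5% FBS · Schedule – 48 h co-treatment, 10 min post-lysis read · Technique – luminescent ATP assay (CellTiter-Glo)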
Numbers without * were called inactive. This excerpt belongs to a sample that is enriched for hits.

`Cc1[nH]cnc1/C=N/NC(=O)CCCCC(=O)NO` gave T cruzi HTS -4, A1 apoptosis 2 1 and INS-1E rescue 14.
`C[C@H]1CN([C@@H](C)CO)C(=O)c2cccc(NC(=O)c3ccncc3)c2O[C@H]1CN(C)CC1CC1` gave T cruzi HTS -17, A1 apoptosis 2 0 and INS-1E rescue 9.
For Cc1ccc(/C=N/NC(=O)c2cccc(C(=O)NO)c2)o1 the results were T cruzi HTS -9, A1 apoptosis 2 -1 and INS-1E rescue -2.
For NC(=O)COc1ccc(/C=N/NC(=O)CCCCC(=O)NO)cc1 the results were T cruzi HTS -4, A1 apoptosis 2 1 and INS-1E rescue 4.
Screening O=C(N/N=C/c1ccc(O)cc1O)c1ccccc1O returned T cruzi HTS 67*, A1 apoptosis 2 -11 and INS-1E rescue -128.
For COc1ccc(S(=O)(=O)N(C)C[C@H]2Oc3ccc(NC(=O)Nc4cccc5ccccc45)cc3C(=O)N([C@@H](C)CO)C[C@@H]2C)cc1 the results were T cruzi HTS 3 and INS-1E rescue 1.
COc1ccc([Si](C)(C)[C@@H]2[C@@H](CCO)O[C@]3(C(=O)N(C)c4ccccc43)[C@H]2C)cc1 was read as A1 apoptosis 2 2.
Screening C[C@H](CO)N1C[C@H](C)[C@@H](CN(C)Cc2ccc(C(=O)Nc3ccccc3N)cc2)Oc2c(NC(=O)c3nc4ccccc4s3)cccc2C1=O returned T cruzi HTS 71*, A1 apoptosis 2 0 and INS-1E rescue 2.
Screening C[C@@H]1CN([C@@H](C)CO)C(=O)c2cccc(NC(=O)Nc3ccc(C(F)(F)F)cc3)c2O[C@H]1CN(C)C(=O)Nc1cccc2ccccc12 returned T cruzi HTS 38, A1 apoptosis 2 2 and INS-1E rescue -30.
For C[C@@H]1CN([C@H](C)CO)C(=O)c2cccc(NC(=O)Nc3ccc(F)cc3)c2O[C@H]1CN(C)Cc1ccc(C(F)(F)F)cc1 the results were T cruzi HTS 31, A1 apoptosis 2 1 and INS-1E rescue -31.
Screening C[C@H](CO)N1C[C@H](C)[C@@H](CN(C)S(=O)(=O)c2ccccc2)Oc2c(NC(=O)c3nc4ccccc4s3)cccc2C1=O returned T cruzi HTS 42 and INS-1E rescue 1.
Screening C[C@@H]1CN([C@H](C)CO)C(=O)Cc2cc(NC(=O)Nc3cccc4ccccc34)ccc2O[C@H]1CN(C)Cc1ccccc1 returned T cruzi HTS 79* and INS-1E rescue -7.
Screening C[C@H]1CN([C@@H](C)CO)C(=O)c2cccc(NS(=O)(=O)c3ccc(Cl)cc3)c2O[C@H]1CN(C)Cc1ccc(C(=O)Nc2ccccc2N)cc1 returned T cruzi HTS 60*, A1 apoptosis 2 0 and INS-1E rescue 8.
`C[C@H]1CN([C@@H](C)CO)C(=O)Cc2cc(NS(=O)(=O)c3ccc(Cl)cc3)ccc2O[C@@H]1CN(C)S(=O)(=O)c1cccs1` gave T cruzi HTS -33 and INS-1E rescue 12.
Screening COc1ccc(CN(C)C[C@@H]2Oc3ccc(NS(=O)(=O)c4ccc(F)cc4)cc3CC(=O)N([C@H](C)CO)C[C@H]2C)cc1 returned T cruzi HTS 41 and INS-1E rescue -2.
`O=C(NO)c1ccc(C(=O)N/N=C/c2cc(O)ccc2[N+](=O)[O-])cc1` gave T cruzi HTS -4, A1 apoptosis 2 0 and INS-1E rescue 8.
Screening C[C@@H]1CCCCO[C@H](CN(C)Cc2ccc(Cl)c(Cl)c2)[C@@H](C)CN([C@H](C)CO)C(=O)c2cc(NS(=O)(=O)c3ccc(Cl)cc3)ccc2O1 returned T cruzi HTS 64*, A1 apoptosis 2 -2 and INS-1E rescue -14.
Screening C[C@H](CO)N1C[C@H](C)[C@H](CN(C)Cc2ccccc2)Oc2ccc(N(C)C)cc2CC1=O returned T cruzi HTS 4, A1 apoptosis 2 0 and INS-1E rescue -2.
For O=C(N/N=C/c1cc(Br)cc([N+](=O)[O-])c1O)c1ccccn1 the results were T cruzi HTS 4, A1 apoptosis 2 -3 and INS-1E rescue 8.
C[C@H](CO)N1C[C@H](C)[C@@H](CN(C)CC2CCCCC2)Oc2c(NC(=O)NC3CCCCC3)cccc2C1=O was read as T cruzi HTS 23 and INS-1E rescue -13.
`CN(C)CCCOc1ccc(/C=N/NC(=O)CCCCCCC(=O)NO)cc1` gave A1 apoptosis 2 -1.
Screening O=C(N/N=C/c1ccc2ccccc2n1)c1ccccc1O returned T cruzi HTS -1 and INS-1E rescue -15.
`C[C@@H]1CCCCO[C@@H](CN(C)Cc2ccc(C(=O)Nc3ccccc3N)cc2)[C@@H](C)CN([C@H](C)CO)C(=O)c2cc(NC(=O)Nc3ccc(C(F)(F)F)cc3)ccc2O1` gave T cruzi HTS 81*, A1 apoptosis 2 1 and INS-1E rescue -45.
For COc1ccc(CN(C)C[C@H]2Oc3ccc(NS(=O)(=O)c4ccc(OC)cc4)cc3CC(=O)N([C@H](C)CO)C[C@@H]2C)cc1 the results were A1 apoptosis 2 -1.
`NC(=O)COc1ccccc1/C=N/NC(=O)CCCCCCC(=O)Nc1ccccc1O` gave T cruzi HTS -14, A1 apoptosis 2 0 and INS-1E rescue 1.
Screening C[C@@H]1CN([C@H](C)CO)C(=O)c2cc(NC(=O)Nc3ccc(C(F)(F)F)cc3)ccc2O[C@@H]1CN(C)Cc1ccc(C(F)(F)F)cc1 returned T cruzi HTS 25 and INS-1E rescue -27.
For C[C@@H]1CN([C@@H](C)CO)C(=O)Cc2cc(NS(=O)(=O)c3ccc(F)cc3)ccc2O[C@@H]1CN(C)Cc1ccccc1 the results were T cruzi HTS 40 and INS-1E rescue -8.
Screening Cc1noc(C)c1S(=O)(=O)Nc1ccc2c(c1)C(=O)N([C@@H](C)CO)C[C@H](C)[C@H](CN(C)C(=O)Nc1ccc3c(c1)OCO3)OCCCC[C@H](C)O2 returned A1 apoptosis 2 -2.
`C[C@H](CO)N1C[C@H](C)[C@H](CN(C)S(=O)(=O)c2cccs2)Oc2c(NC(=O)c3cnccn3)cccc2C1=O` gave T cruzi HTS 69* and INS-1E rescue 0.
C[C@@H]1CN([C@H](C)CO)C(=O)c2cccc(NC(=O)c3ccncc3)c2O[C@H]1CN(C)Cc1ccc2c(c1)OCO2 was read as T cruzi HTS 87*, A1 apoptosis 2 1 and INS-1E rescue -9.
Screening Cc1nc(S(=O)(=O)N[C@@H]2CCCN(Cc3ccc(OCCO)cc3)C2)cn1C returned A1 apoptosis 2 -1.
`COc1ccc(NC(=O)Nc2ccc3c(c2)CC(=O)N([C@H](C)CO)C[C@@H](C)[C@@H](CN(C)Cc2ccc(C(F)(F)F)cc2)O3)cc1` gave T cruzi HTS 67* and INS-1E rescue -11.
C[C@H](CO)N1C[C@H](C)[C@H](CN(C)Cc2ccccc2)Oc2ccc(NC(=O)Cc3ccccc3)cc2CC1=O was read as T cruzi HTS 29, A1 apoptosis 2 0 and INS-1E rescue -4.
`C[C@H]1CN([C@@H](C)CO)C(=O)Cc2cc(NC(=O)CCC(F)(F)F)ccc2O[C@@H]1CN(C)Cc1ccc(C(F)(F)F)cc1` gave T cruzi HTS 64* and INS-1E rescue -1.
